DNMT1 inh – inhibitors of human DNMT1 | inhibition (reported as % activation of signal), % at 10 µM | P26358 | AID 588458 | DNMT1 molecular beacon, Hinp1I cleavage, fluorescence | 0.83% of 360,000 active; in the data active = inhibition above about 50%
LMPTP block – LMPTP (human) inhibition | P24666 | AID 651560 | inhibition, % at 20 µM | 0.22% of 360,000 active | recombinant LMPTP-A, OMFP fluorogenic substrate, fluorescence intensity;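 active = compounds that cut the enzyme signal by at least half of the control window in the single-dose screen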;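 also: plate controls were DMSO wells with enzyme plus substrate for no effect and substrate without enzyme for full effect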
Target sequence (P24666 whole entry, looked up): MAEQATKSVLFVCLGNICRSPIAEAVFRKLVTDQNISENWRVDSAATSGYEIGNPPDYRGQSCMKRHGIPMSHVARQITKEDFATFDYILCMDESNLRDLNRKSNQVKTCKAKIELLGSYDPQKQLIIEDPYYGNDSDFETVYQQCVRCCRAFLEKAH
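Assay system: LMPTP-A, protein tyrosine phosphatase of low molecular weight / Medium: pH 6.0 Bis-Tris buffer with DTT and Triton X-100 / Schedule: 50 min enzyme reaction at room temperature, protected from light / Measured by: endpoint fluorescence intensity from OMFP dephosphorylation / Read-out basis: % inhibition relative to no-enzyme and uninhibited control wells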
SUMO1 PPI mod – alters human SUMO1 binding to SIM partners | P63165 | SUMO1 binding to a labelled peptide, TR-FRET, 1 h | inhibition, % at 20 µM | 0.33% of 360,000 active | AID 602429; in the data active = inhibition above about 37%
STEP inh – inhibitors of human striatal-enriched phosphatase STEP. P54829. recombinant STEP, OMFP fluorogenic substrate, fluorescence. inhibition, % at 20 µM. 0.25% of 360,000 active;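 active = inhibition at 20 µM, scaled per plate between control wells, above about 37%, limit read from the data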;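 also: 0% = DMSO with enzyme and substrate and 100% = substrate only without enzyme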
Target sequence (P54829 whole entry, looked up): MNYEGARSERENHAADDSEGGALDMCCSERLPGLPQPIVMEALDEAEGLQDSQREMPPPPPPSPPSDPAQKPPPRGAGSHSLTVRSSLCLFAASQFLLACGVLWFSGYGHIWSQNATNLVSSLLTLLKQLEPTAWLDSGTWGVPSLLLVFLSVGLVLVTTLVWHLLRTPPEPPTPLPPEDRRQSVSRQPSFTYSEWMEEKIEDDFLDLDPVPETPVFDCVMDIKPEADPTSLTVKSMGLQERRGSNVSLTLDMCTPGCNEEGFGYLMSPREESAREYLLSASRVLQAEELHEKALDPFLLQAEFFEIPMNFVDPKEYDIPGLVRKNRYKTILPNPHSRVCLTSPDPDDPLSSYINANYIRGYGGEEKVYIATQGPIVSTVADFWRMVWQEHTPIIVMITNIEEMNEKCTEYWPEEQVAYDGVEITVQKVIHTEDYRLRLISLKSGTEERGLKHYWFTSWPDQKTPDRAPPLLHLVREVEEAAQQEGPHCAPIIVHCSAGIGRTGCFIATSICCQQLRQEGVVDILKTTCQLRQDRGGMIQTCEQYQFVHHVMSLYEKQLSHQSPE
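material = STEP tyrosine phosphatase | reagent = fluorogenic phosphatase substrate OMFP at 25 µM final | doses = single compound dose of 20 µM, 1% DMSO final | schedule = 20 min reaction, room temperature, in the dark | measured by = fluorescence, 480/540 nm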
HKDC1 inhibitor – blocks human hexokinase HKDC1 activity | Q2TB90 | recombinant HKDC1, G6PDH/diaphorase resazurin coupled fluorescence | inhibition, % at 20 µM | 0.16% of 340,000 active | AID 493160;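 active = inhibition above about 35% when tested at 20 µM, limit read from the data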;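 also: plate controls were DMSO wells with enzyme for no effect and DMSO wells lacking enzyme for full effect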
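Test system: Recombinant HKDC1 (HK5) hexokinase enzyme, produced in-house | Input: HKDC1 at 5 µg/mL | Buffer or medium: Tris pH 8.0 buffer with MgCl2, Tween-20, BSA, BME | Schedule: 90 min reaction incubation at room temperature, dark | Technique: Resazurin-to-resorufin fluorescence via G6PDH and diaphorase coupling, 525/613 nm | Controls: DMSO wells with and without enzyme mix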
Scp1 inh – inhibitors of human Scp-1 phosphatase | inhibition, % at 20 µM | 0.88% of 340,000 active | Recombinant Scp1, phosphopeptide, malachite green phosphate absorbance | Q9GZU7;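 active = inhibition above about 50% at 20 µM, limit read from the data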;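 also: plate controls were DMSO wells with enzyme for no effect and wells lacking enzyme for full effect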
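Test system – truncated SCP-1 phosphatase (76-261aa) · Reagent – Phosphorylated 17-residue peptide substrate · Incubation – 45 min room-temperature reaction, 5 min colour, 30 min stabiliser · Detection – colorimetric phosphate reagent with accelerator and stabiliser, absorbance at 630 nm · Measure – % inhibition at 20 µM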
* = called active by the depositor; i = inactive; nt = no result shown; + = active, no number. Sampled rows, rich in hits. Any-hit rate of the full collection: about 1.8%.

SMILES	DNMT1 inh	LMPTP block	SUMO1 PPI mod	STEP inh	HKDC1 inhibitor	Scp1 inh
CC(C)(C)NC(=O)COC(=O)c1ccccc1C(=O)c1ccccc1	1.1	0.5	-2.7	0.2	-7.3	-0.7
Cc1ccc(-n2nc(C)c(/C=N/n3c(C)n[nH]c3=S)c2Cl)cc1	0.8	-0.5	38.5*	1.2	-6.4	-10.4
COc1ccc(C(=O)/C(C#N)=N/Nc2ccc([N+](=O)[O-])cc2)cc1	-2.4	73.4*	-60.8	95.8*	2.6	65.6*
O=C(NC(=S)Nc1ccc(-c2ccc(CO)o2)cc1)c1cccs1	76.6*	52.0*	22.2	5.1	4.0	-8.7
COc1ccc(CNC(=O)c2nnn(Cc3ccc(OC)cc3)c2N)cc1	0.3	0.0	7.4	0.2	5.0	-8.0
Nc1nc(=S)c2ncn(C3OC(CO)C(O)C3O)c2[nH]1 (stereo not drawn)	79.6*	26.1	19.1	42.6*	7.5	76.7*
Cc1oc2c(C)c3oc(=O)c(CCC(=O)O)c(C)c3cc2c1-c1ccccc1	3.3	4.1	38.3*	2.0	0.2	17.7
Cc1ccc(/C=C2\SC(=S)N(/N=C/c3cc([N+](=O)[O-])ccc3O)C2=O)o1	83.0*	52.8*	45.3*	17.2	-11.8	57.0*
Cc1cc(C)c(S(=O)(=O)Nc2nccs2)c(C)c1	0.9	-0.6	42.5*	-1.3	7.3	-9.6
CCOc1ccc(NC(=O)c2ccccc2OCC(=O)c2ccccc2)cc1	-0.9	6.8	0.1	3.0	0.5	-12.6
CC1CC(C)C[N+](=C2C=C(N3CCCC3)CC(C)(C)C2)C1 (stereo not drawn)	5.0	-0.3	2.4	0.5	-6.5	96.4*
COc1ccc([N+](=O)[O-])cc1N(CC1CO1)S(=O)(=O)c1ccc(C)cc1 (stereo not drawn)	1.9	0.3	-10.0	1.3	-1.7	-10.3
COc1ccc2nc(NC(=O)c3ccc4ncsc4c3)sc2c1	-9.6	-0.9	42.7*	-2.7	-3.3	-0.2
CN(C)CCN1C(=O)c2cccc3cc([N+](=O)[O-])cc(c23)C1=O	69.1*	3.5	1.5	0.0	-0.6	4.7
CCCCC[C@@H](C)N1C[C@H](COCc2ccccc2)Oc2cc(N3CCC[C@H]3COC)ccc2S1(=O)=O	nt	2.9	3.2	nt	nt	nt
O=C1C(Cl)=C(N2CCCCCC2)C(=O)N1c1ccc(Cl)cc1	1.5	1.9	-20.5	19.6	-0.7	-4.7
N/C(CN1CCCCC1)=N\S(=O)(=O)c1cc(Cl)cc(Cl)c1	1.0	1.6	-0.7	1.4	-2.6	3.5
COc1ccc(NC(=O)c2sc3nc(N4CCOCC4)c4c(c3c2N)CC(C)(C)OC4)c(OC)c1	4.5	-0.4	-2.1	-0.5	2.2	-6.2
O=C(O)CCNc1ccc(NCCC(=O)O)c2c1C(=O)c1ccccc1C2=O	96.5*	72.0*	60.3*	95.7*	18.6	86.2*
O=C(NN1C(=O)/C(=C/C=C/c2ccccc2)SC1=S)c1ccncc1	1.2	4.1	53.3*	0.3	-8.6	-1.4
COc1ccc([C@H]2C(C#N)=C([S-])N[C@](C)(O)[C@@H]2[n+]2ccccc2)cc1	47.5	49.1*	-34.0	-0.6	6.4	-7.8
O=C(O)C(O)c1ccco1 (stereo not drawn)	91.9*	31.2	5.5	53.1*	4.9	77.3*
CCC1CCCCN1CCCNC(=O)COc1cc(=O)n(C)c2ccccc12 (stereo not drawn)	-1.3	-0.9	43.7*	-3.3	-5.1	-9.0
O=C(c1cc(S(=O)(=O)N2CCN(c3ccccc3)CC2)ccc1Cl)N1CCCCCCC1	2.7	2.0	4.4	2.3	1.1	-4.7
CNc1ccc(Br)cc(C(=O)/C=C/c2ccc(Cl)cc2Cl)c1=O	67.0*	33.3	18.6	5.0	19.2	0.1
SMILES	DNMT1 inh	LMPTP block	SUMO1 PPI mod	STEP inh	HKDC1 inhibitor	Scp1 inh
CCN(CC)CCCN=C1N[C@@H](c2cccc(F)c2)C(C(=O)OC)=C(C)N1Cc1ccccc1	-1.2	-1.8	-3.8	2.0	-5.2	102.6*
COC(=O)CSc1ccc(S(=O)(=O)N2CCOCC2)cc1[N+](=O)[O-]	-2.0	-1.2	-28.3	-4.6	-18.5	0.0
Cc1cc(NC(=O)NC(=O)c2ccccc2F)no1	3.7	-1.2	5.9	-0.2	-3.5	-6.1
CCN(CC)c1ccc2c(-c3ccc(S(=O)(=O)O)cc3S(=O)(=O)[O-])c3ccc(=[N+](CC)CC)cc-3oc2c1	14.0	14.8	13.5	16.3	-24.3	76.7*
Cc1cccc(C)c1NC(=S)N(CCN1CCCCCC1)Cc1ccco1	-2.1	-1.1	-4.9	21.5	0.2	-4.2
Cn1c(=O)[nH]c(=O)c2c1nc(SCCN1CCCCC1)n2Cc1ccccc1	-0.8	-1.7	1.3	-2.4	-0.3	-1.0
O=c1ccc2c(-c3ccccc3)c3ccc(O)cc3oc-2c1	+	-148.2	i	i	19.1	18.4
Cc1cc2c(cc1S(=O)(=O)NCc1ccc(N(C)C)cc1)OCC(=O)N2	-2.3	-0.9	0.1	-3.5	-5.7	-9.2
CC(=O)Nc1ccc(CNc2nc(NCc3cccs3)nc3ccsc23)cc1	-8.1	60.6*	0.0	1.4	nt	nt
Cc1ccc(C(O)c2ncc(-c3cccc4ccccc34)[nH]2)cc1F (stereo not drawn)	-0.1	2.2	-13.9	-2.9	nt	nt
COc1cc2c(cc1NC(=O)c1ccc(C)c([N+](=O)[O-])c1)oc1ccccc12	13.7	-0.5	-2.3	0.3	-12.2	-2.7
Cc1ccc(CSc2nnc(SCC(=O)N/N=C/C=C/c3ccccc3[N+](=O)[O-])s2)cc1	-0.8	1.2	-3.8	4.2	-14.3	-5.3
COc1ccc2cc1Oc1ccc(cc1)C[C@H]1c3c(cc(OC)c4c3Oc3c(ccc5c3[C@H](C2)N(C)CC5)O4)CCN1C	-35.6	68.4*	-27.6	5.5	1.5	4.1
CN(C)C(=O)c1cnc(Cc2c[nH]c3ccccc23)c(I)c1	0.6	-2.6	3.7	1.0	nt	nt
O=C(COc1ccccc1Cl)Nc1ccc(C(=O)O)cc1NC(=O)COc1ccccc1Cl	1.9	-0.6	5.7	-2.1	-7.8	3.4
Nc1nc(COc2ccccc2C=O)nc(Nc2ccccc2)n1	-10.3	-2.7	-3.9	1.4	-3.7	-10.8
COc1ccccc1CNc1nc(NCc2ccc(NC(C)=O)cc2)c2sccc2n1	-12.3	65.1*	2.0	1.7	nt	nt
c1ccc(-c2cc(NCCN3CCCCC3)c3ccccc3n2)cc1	43.6	90.3*	-10.3	-4.3	-4.2	1.4
O=C1CCCC(O)=C1N=Nc1cccc(C(=O)O)c1	43.3	4.6	1.0	4.7	-2.9	60.8*
